According to ChEMBL document CHEMBL1150203, “Antimicrobial diterpenes of Croton sonderianus, 1. Hardwickic and 3,4-secotrachylobanoic acids” (1991):
≈ marks a conversion by molar mass, not a printed value. One block for each compound: values may come before it. Calls of active or inactive are those of the source. The rule behind the calls is not given here.

Columns and labels:
Candida albicans [1] = test: Antifungal activity against Candida albicans ATCC 10231 at 1 mg/ml after 72 hrs by agar-well diffusion assay; format: functional; conditions: ATCC 10231, 72 h, read-out: IZ
Summary of the method: (§1)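 Fungi and yeasts streaked on mycophil agar from broth culture diluted 1:10 in sterile water; 100 μl of compound at 1 mg/ml placed in 11 mm cork-borer wells; plates held at 30°. Inhibition zone width (mm) recorded at 48 and 72 h and coded – to ++++ (1–2, 3–6, 7–12, >13 mm); amphotericin B positive control.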

[2] = test system: Mycolicibacterium smegmatis; test: Antibacterial activity against Mycobacterium smegmatis ATCC 607 at 1 mg/ml after 48 hrs by agar-well diffusion assay; format: functional; conditions: ATCC 607, 48 h, read-out: IZ
Summary of the method: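 Quadrant-streaked eugon agar plates (broth culture diluted 1:10 in water) with 11 mm wells receiving 100 μl of 1 mg/ml compound, incubated at 37°; inhibition zone width in mm scored at 48 h and 72 h as –, +, ++, +++, ++++ (1–2, 3–6, 7–12, >13 mm); streptomycin sulfate control.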

Helminthosporium [3] = test: Antifungal activity against Helminthosporium ATCC 4671 at 1 mg/ml after 72 hrs by agar-well diffusion assay; format: functional; conditions: ATCC 4671, 72 h, read-out: IZ; summary of the method: as §1
[4] = test system: Mycolicibacterium smegmatis; test: Antibacterial activity against Mycobacterium smegmatis ATCC 607 at 1 mg/ml after 48 hrs by agar-well diffusion assay; conditions: ATCC 607, 48 h, read-out: IZ
Helminthosporium [5] = test: Antifungal activity against Helminthosporium ATCC 4671 at 1 mg/ml after 48 hrs by agar-well diffusion assay; format: functional; conditions: ATCC 4671, 48 h, read-out: IZ; summary of the method: as §1
Escherichia coli [6] = test: Antibacterial activity against Escherichia coli ATCC 10536 at 1 mg/ml after 24 hrs by agar-well diffusion assay; format: functional
Summary of the method: (§2)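 Agar-well diffusion on eugon agar, bacteria streaked by quadrant method from broth culture diluted 1:10 in sterile water; 11 mm wells given 100 μl of compound at 1 mg/ml; 37° incubation. Zone width (mm) read at 24 and 48 h, coded –, + (1–2), ++ (3–6), +++ (7–12), ++++ (>13); streptomycin sulfate positive control.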

Saccharomyces cerevisiae [7] = test: Antifungal activity against Saccharomyces cerevisiae ATCC 9763 at 1 mg/ml after 48 hrs by agar-well diffusion assay; format: functional; summary of the method: as §1
Staphylococcus aureus [8] = test: Antibacterial activity against Staphylococcus aureus ATCC 6538 at 1 mg/ml after 24 hrs by agar-well diffusion assay; format: functional; conditions: ATCC 6538, 24 h, read-out: IZ; summary of the method: as §2
[9] = test system: Trichophyton mentagrophytes; test: Antifungal activity against Trichophyton mentagrophytes ATCC 9972 at 1 mg/ml after 48 hrs by agar-well diffusion assay; format: functional; conditions: ATCC 9972, 48 h, read-out: IZ; summary of the method: as §1
Bacillus subtilis [10] = test: Antibacterial activity against Bacillus subtilis ATCC 6633 after 24 hrs by twofold serial dilution method; format: functional; conditions: ATCC 6633, 24 h
Pseudomonas aeruginosa [11] = test: Antibacterial activity against Pseudomonas aeruginosa ATCC 15442 at 1 mg/ml after 24 hrs by agar-well diffusion assay; format: functional; summary of the method: as §2
[12] = test system: Trichophyton mentagrophytes; test: Antifungal activity against Trichophyton mentagrophytes ATCC 9972 at 1 mg/ml after 72 hrs by agar-well diffusion assay; format: functional; conditions: ATCC 9972, 72 h, read-out: IZ; summary of the method: as §1
Escherichia coli [13] = test: Antibacterial activity against Escherichia coli ATCC 10536 at 1 mg/ml after 48 hrs by agar-well diffusion assay; format: functional; summary of the method: as §2
Saccharomyces cerevisiae [14] = test: Antifungal activity against Saccharomyces cerevisiae ATCC 9763 at 1 mg/ml after 72 hrs by agar-well diffusion assay; format: functional; summary of the method: as §1
Aspergillus niger [15] = test: Antifungal activity against Aspergillus niger ATCC 16888 at 1 mg/ml after 72 hrs by agar-well diffusion assay; format: functional; summary of the method: as §1
Staphylococcus aureus [16] = test: Antibacterial activity against Staphylococcus aureus ATCC 6538 at 1 mg/ml after 48 hrs by agar-well diffusion assay; format: functional; conditions: ATCC 6538, 48 h, read-out: IZ; summary of the method: as §2
Candida albicans [17] = test: Antifungal activity against Candida albicans ATCC 10231 at 1 mg/ml after 48 hrs by agar-well diffusion assay; format: functional; conditions: ATCC 10231, 48 h, read-out: IZ; summary of the method: as §1
Bacillus subtilis [18] = test: Antibacterial activity against Bacillus subtilis ATCC 6633 after 48 hrs by twofold serial dilution method; format: functional; conditions: ATCC 6633, 48 h
Trametes sanguinea [19] = test: Antifungal activity against Polyporus sanguineus ATCC 16422 at 1 mg/ml after 72 hrs by agar-well diffusion assay; format: functional; summary of the method: as §1
Bacillus subtilis [20] = test: Antibacterial activity against Bacillus subtilis ATCC 6633 at 1 mg/ml after 48 hrs by agar-well diffusion assay; format: functional; conditions: ATCC 6633, 48 h, read-out: IZ; summary of the method: as §2
[21] = test system: Trichophyton mentagrophytes; test: Antifungal activity against Trichophyton mentagrophytes ATCC 9972 after 48 hrs by twofold serial dilution method; format: functional; conditions: ATCC 9972, 48 h
Trametes sanguinea [22] = test: Antifungal activity against Polyporus sanguineus ATCC 16422 at 1 mg/ml after 48 hrs by agar-well diffusion assay; format: functional; summary of the method: as §1
Pseudomonas aeruginosa [23] = test: Antibacterial activity against Pseudomonas aeruginosa ATCC 15442 at 1 mg/ml after 48 hrs by agar-well diffusion assay; format: functional; summary of the method: as §2
Bacillus subtilis [24] = test: Antibacterial activity against Bacillus subtilis ATCC 6633 at 1 mg/ml after 24 hrs by agar-well diffusion assay; format: functional; conditions: ATCC 6633, 24 h, read-out: IZ; summary of the method: as §2
Aspergillus niger [25] = test: Antifungal activity against Aspergillus niger ATCC 16888 at 1 mg/ml after 48 hrs by agar-well diffusion assay; format: functional; summary of the method: as §1
[26] = test system: Trichophyton mentagrophytes; test: Antifungal activity against Trichophyton mentagrophytes ATCC 9972 after 24 hrs by twofold serial dilution method; format: functional; conditions: ATCC 9972, 24 h
Saccharomyces cerevisiae [27] = test: Antifungal activity against Saccharomyces cerevisiae ATCC 9763 after 24 hrs by twofold serial dilution method; format: functional; conditions: ATCC 9763, 24 h
Saccharomyces cerevisiae [28] = test: Antifungal activity against Saccharomyces cerevisiae ATCC 9763 after 48 hrs by twofold serial dilution method; format: functional; conditions: ATCC 9763, 48 h

MIC (Bacillus subtilis [10]): 0.78 µg/mL (≈ 2.46 µM)
MIC (Bacillus subtilis [18]): 1.56 µg/mL (≈ 4.93 µM)
MIC [21]: 25 µg/mL (≈ 79 µM)
MIC [26]: 25 µg/mL (≈ 79 µM)
SMILES: C[C@@H]1CC[C@@]2(C)C(C(=O)O)=CCC[C@@H]2[C@@]1(C)CCc1ccoc1
zone of inhibition at 1000 µg/mL (Candida albicans [1]): 3 mm
zone of inhibition at 1000 µg/mL [2]: 7 mm
zone of inhibition at 1000 µg/mL (Helminthosporium [3]): 3 mm
zone of inhibition at 1000 µg/mL [4]: 7 mm
zone of inhibition at 1000 µg/mL (Helminthosporium [5]): 3 mm
inhibition zone (IZ) (Escherichia coli [6]): inactive
inhibition zone (IZ) (Saccharomyces cerevisiae [7]): inactive
zone of inhibition at 1000 µg/mL (Staphylococcus aureus [8]): 3 mm
zone of inhibition at 1000 µg/mL [9]: 7 mm
inhibition zone (IZ) (Pseudomonas aeruginosa [11]): inactive
zone of inhibition at 1000 µg/mL [12]: 3 mm
inhibition zone (IZ) (Escherichia coli [13]): inactive
inhibition zone (IZ) (Saccharomyces cerevisiae [14]): inactive
inhibition zone (IZ) (Aspergillus niger [15]): inactive
zone of inhibition at 1000 µg/mL (Staphylococcus aureus [16]): 3 mm
zone of inhibition at 1000 µg/mL (Candida albicans [17]): 1 mm
inhibition zone (IZ) (Trametes sanguinea [19]): inactive
zone of inhibition at 1000 µg/mL (Bacillus subtilis [20]): 7 mm
inhibition zone (IZ) (Trametes sanguinea [22]): inactive
inhibition zone (IZ) (Pseudomonas aeruginosa [23]): inactive
zone of inhibition at 1000 µg/mL (Bacillus subtilis [24]): 7 mm
inhibition zone (IZ) (Aspergillus niger [25]): inactive

MIC (Saccharomyces cerevisiae [27]): 6.25 µg/mL (≈ 6.76 µM)
MIC [21]: 0.78 µg/mL (≈ 0.844 µM)
MIC (Saccharomyces cerevisiae [28]): 12.5 µg/mL (≈ 13.5 µM)
MIC [26]: 0.78 µg/mL (≈ 0.844 µM)
SMILES: C[C@@H]1[C@H](O)[C@@H](C)/C=C/C=C/C=C/C=C/C=C/C=C/C=C/[C@H](O[C@@H]2O[C@H](C)[C@@H](O)[C@H](N)[C@@H]2O)C[C@@H]2O[C@](O)(C[C@@H](O)C[C@@H](O)[C@H](O)CC[C@@H](O)C[C@@H](O)CC(=O)O[C@H]1C)C[C@H](O)[C@H]2C(=O)O [AMPHOTERICIN B]
zone of inhibition at 1000 µg/mL (Candida albicans [1]): 7 mm
zone of inhibition at 1000 µg/mL (Helminthosporium [3]): > 12 mm
zone of inhibition at 1000 µg/mL (Helminthosporium [5]): > 12 mm
zone of inhibition at 1000 µg/mL (Saccharomyces cerevisiae [7]; ATCC 9763, 48 h, read-out: IZ): 7 mm
zone of inhibition at 1000 µg/mL [9]: 7 mm
zone of inhibition at 1000 µg/mL [12]: 7 mm
zone of inhibition at 1000 µg/mL (Saccharomyces cerevisiae [14]; ATCC 9763, 72 h, read-out: IZ): 7 mm
zone of inhibition at 1000 µg/mL (Aspergillus niger [15]; ATCC 16888, 72 h, read-out: IZ): 7 mm
zone of inhibition at 1000 µg/mL (Candida albicans [17]): 7 mm
zone of inhibition at 1000 µg/mL (Trametes sanguinea [19]; ATCC 16422, 72 h, read-out: IZ): > 12 mm
zone of inhibition at 1000 µg/mL (Trametes sanguinea [22]; ATCC 16422, 48 h, read-out: IZ): > 12 mm
zone of inhibition at 1000 µg/mL (Aspergillus niger [25]; ATCC 16888, 48 h, read-out: IZ): 7 mm
